# Results reported in PubChem BioAssay.
# Active and inactive are the calls of the source.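 The calls were made as follows, unless noted: active = visually confirmed hit in the image check and inhibition above 20%; inconclusive = visually confirmed hit but inhibition not above 20%; inactive = no visual hit in the image check.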
# Tests used:
# [1] = inhibitors of TNFa-induced NFkB p65 translocation, primary screen, imaging, HUVEC, MLSMR starter and 10KST1 sets (AID 438;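 active = inhibition above 20% together with a positive visual image hit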;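 also: compound added about 3h40 before a 20 min TNFalpha stimulation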;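 as to inhibition: signal is the nuclear over cytoplasmic p65 intensity ratio per well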); conditions: HUVEC TNFa-induced p65 nuclear translocation; cell count: measured here: nuclei count (cytotoxicity indicator), at 2.08 µM; inhibition: at 2 µM, stronger effect = higher value, 0% TNFa-plus-vehicle, 100% no-TNFa wells
# [2] = inhibitors of E-selectin induction by TNFa, primary screen, imaging, HUVEC, immunofluorescence, MLSMR starter and 10KST1 sets (AID 487); conditions: HUVEC TNFalpha-induced E-selectin immunofluorescence imaging, at 2 µM; inhibition: stronger effect = higher value; nuclei count: measured here: cell number, toxicity;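 as to inhibition: signal is fraction of cell area covered by stained E-selectin grains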;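 as to nuclei count: 100% = median nuclei count of all wells on the same plate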
# [3] = DUSP6 inhibitors restoring Erk phosphorylation by chemical complementation, primary imaging in DUSP6-transfected HeLa (AID 609;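 active = compounds giving at least 50% inhibition in the cell-based MKP-3 phosphatase rescue imaging test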;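 as to inhibition: phospho-Erk level distribution per well compared with pooled transfected vehicle control wells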); conditions: HeLa MKP-3 transfected, phospho-Erk imaging KS statistic, at 10 µM, cells stimulated with TPA for 15 min
# [4] = target: Dual specificity protein phosphatase 6 (Homo sapiens) (UniProt Q16828); assay: as above; conditions: HeLa MKP-3 transfected, phospho-Erk imaging KS statistic; at 10 µM; stronger effect = higher value; cells stimulated with TPA for 15 min
# [5] = target: Voltage-gated potassium channel subunit beta-2 (Rattus norvegicus) (UniProt P62483); assay: KvBeta enzyme negative modulators, primary screen, biochemical, NADPH fluorescence (AID 622;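 active = fluorescence slope higher than the sample average by over 3 SD, cut at about -0.22 in these data, passing the limit was not always enough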;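 also: slope of raw intensity against log time taken from 70 to 1610 s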); conditions: recombinant KvBeta, 4-cyanobenzaldehyde reduction, at 10 µM, stronger effect = higher value
# [6] = target: Voltage-gated potassium channel subunit beta-2 (Rattus norvegicus) (UniProt P62483); assay: KvBeta positive modulators, primary screen, biochemical, NADPH fluorescence (AID 623;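 active = NADPH fluorescence slope more negative than the mean of all samples by about 3 SD, 99.7% confidence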;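 also: fluorescence intensity change per second fitted from 20 to 320 s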); conditions: Recombinant KvBeta, NADPH fluorescence decrease slope, 10 min; at 10 µM; stronger effect = lower value
# [7] = target: Alpha-2C adrenergic receptor (Homo sapiens) (UniProt P18825); assay: modulators of alpha2C/GIRK thallium flux, primary screen, cell-based, HEK293 alpha2C/GIRK1/2 (AID 624;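 active = fluorescence slope after compound addition differing from the mean of all screened samples at 99.7% confidence, in either direction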;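 also: slope of fluorescence ratio to pre-addition baseline per second over 15 to 24 s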); conditions: thallium flux BTC fluorescence, at 10 µM, actives lie on both sides
# [8] = inhibitors of larval lipid processing in zebrafish, primary screen, whole organism, PED6 fluorescence, gall bladder and intestine (AID 686;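 active = a full or partial loss of lipid-probe fluorescence in the fish gall bladder, intestine or both, judged by eye; inactive = no fluorescence loss, or compound toxic to the fish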;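 also: larvae 5 to 7 days old with five fish per well; signal comes from phospholipase A2 cleavage of quenched PED6 carried via bile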); conditions: Zebrafish larvae PED6 lipid processing, fluorescence scoring; screened at 20 µM (by protocol)
# Summary of the method: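 Incubation: overnight exposure of larvae to compound plus PED6 / Test system: live zebrafish larvae aged 5-7 days, whole organism / Amount: 5 larvae per well / Read-out basis: visual per-well fluorescence inhibition score / Signal: visual fluorescence microscopy scoring of gall bladder, gut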
# [9] = inhibitors of Chlamydomonas gravitaxis, primary screen, whole organism, Chlamydomonas reinhardtii, WT vs cilia-less mutant, absorbance, 96-well (AID 463189;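 active = inhibition at or above 50% relative to wild type and mutant plate controls; inactive = inhibition below 50%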;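 also: 0% = wild type cc124 cells in DMSO and 100% = ciliumless bld1 mutant cells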); conditions: OD600 absorbance, 2 days, at 10 µM, stronger effect = higher value
# [10] = measured here: cell density z-score
# [11] = measured here: nuclear c-Myc green intensity z-score
# [12] = measured here: nuclear pErk red intensity z-score, stronger effect = higher value
# Chain of Alpha-2C adrenergic receptor (Homo sapiens) (P18825 whole entry, looked up): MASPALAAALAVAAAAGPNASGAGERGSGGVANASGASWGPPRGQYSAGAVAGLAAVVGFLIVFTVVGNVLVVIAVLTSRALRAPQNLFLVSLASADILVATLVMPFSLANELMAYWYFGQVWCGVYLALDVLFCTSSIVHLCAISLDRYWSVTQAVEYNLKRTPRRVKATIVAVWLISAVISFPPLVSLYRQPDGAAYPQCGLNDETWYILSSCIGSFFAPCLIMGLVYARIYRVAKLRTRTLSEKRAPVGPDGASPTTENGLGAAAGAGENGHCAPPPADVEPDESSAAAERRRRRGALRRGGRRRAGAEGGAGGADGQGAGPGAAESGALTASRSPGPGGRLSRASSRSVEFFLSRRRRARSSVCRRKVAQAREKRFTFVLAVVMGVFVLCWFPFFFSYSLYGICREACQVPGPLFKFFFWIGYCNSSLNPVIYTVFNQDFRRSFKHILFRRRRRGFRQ
# Chain of Dual specificity protein phosphatase 6 (Homo sapiens) (Q16828 whole entry, looked up): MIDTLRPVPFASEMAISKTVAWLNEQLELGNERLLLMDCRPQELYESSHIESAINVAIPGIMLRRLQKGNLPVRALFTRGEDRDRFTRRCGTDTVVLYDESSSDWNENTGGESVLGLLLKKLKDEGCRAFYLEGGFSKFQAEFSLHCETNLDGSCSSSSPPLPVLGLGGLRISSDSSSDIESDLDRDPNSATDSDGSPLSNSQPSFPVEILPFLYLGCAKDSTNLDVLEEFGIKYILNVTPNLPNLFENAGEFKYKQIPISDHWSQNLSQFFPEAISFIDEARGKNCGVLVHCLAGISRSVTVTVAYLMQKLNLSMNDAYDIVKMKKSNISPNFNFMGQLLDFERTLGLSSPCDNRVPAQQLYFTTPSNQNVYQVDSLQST
# Chain of Voltage-gated potassium channel subunit beta-2 (Rattus norvegicus) (P62483 whole entry, looked up): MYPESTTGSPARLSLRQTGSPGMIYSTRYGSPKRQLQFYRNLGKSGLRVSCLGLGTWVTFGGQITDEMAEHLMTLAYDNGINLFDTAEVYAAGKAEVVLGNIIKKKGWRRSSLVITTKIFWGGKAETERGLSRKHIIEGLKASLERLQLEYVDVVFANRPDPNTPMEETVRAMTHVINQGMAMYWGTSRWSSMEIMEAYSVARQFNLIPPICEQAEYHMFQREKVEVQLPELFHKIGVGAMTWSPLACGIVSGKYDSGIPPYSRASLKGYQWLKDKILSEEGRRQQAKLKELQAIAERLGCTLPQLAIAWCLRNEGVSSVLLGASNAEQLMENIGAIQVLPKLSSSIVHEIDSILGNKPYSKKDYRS
SMILES,cell count [1],inhibition [1],inhibition [2],nuclei count [2] [%],"z-score [3, 10]","z-score [3, 11]","z-score [3, 12]",inhibition [4],fluorescence slope [5],NADPH fluorescence slope [6],slope [7],outcome [8],inhibition [9]
COC(=O)C1=C(C)OC(N)=C(C#N)C1c1ccc(OC)c(OC)c1OC (stereo unspecified),401,-10.3% (inactive),-52.9% (inactive),104,0.861,-0.767,-0.967,26.5% (inactive),-0.557 (inactive),-8.1e-05 (inactive),0.00455 (inactive),inactive,42.2% (inactive)
Cc1ccc(C2/C(=C(\O)c3cnn(-c4ccccc4)c3C)C(=O)C(=O)N2CCN(C)C)o1 (stereo unspecified),488,4.7% (inactive),-57.2% (inactive),108,-0.998,2.35,1.95,5.26% (inactive),-0.583 (inactive),-3.5e-05 (inactive),0.00573 (inactive),inactive,-22.8% (inactive)
COC(=O)CC1=C(C(=O)OC)C(c2ccncc2)C(C#N)=C(N)O1 (stereo unspecified),492,-3.8% (inactive),-58.7% (inactive),157,1.74,-0.108,-0.84,16.8% (inactive),-0.366 (inactive),1e-05 (inactive),0.00477 (inactive),inactive,24.5% (inactive)
Cc1nc(Nc2ncc3c(n2)CC(C)(C)CC3=O)nc2ccccc12,532,-10.9% (inactive),-13% (inactive),195,-2.93,-0.197,3.21,-3.5% (inactive),-0.376 (inactive),-2.4e-05 (inactive),0.0055 (inactive),inactive,-7.48% (inactive)
COC(=O)c1ccc(Nc2cc(C)nc(-c3ccccc3O)n2)cc1,598,-2.7% (inactive),-66.3% (inactive),140,0.899,0.0889,-0.242,1.9e-07% (inactive),-0.106 (inactive),2.6e-07 (inactive),0.00449 (inactive),inactive,17.7% (inactive)
COc1cc(NC2=CC(=O)CC(C)(C)C2)cc(OC)c1OC,584,-15% (inactive),-72.4% (inactive),141,-0.351,-0.143,0.715,-1.98% (inactive),-0.488 (inactive),-3.8e-05 (inactive),0.00597 (inactive),inactive,-4.05% (inactive)
CC(C)C(C(=O)Nc1ncn[nH]1)N1C(=O)c2ccccc2C1=O (stereo unspecified),520,-7% (inactive),-28.4% (inactive),121,-1.38,0.141,1.7,-4.27% (inactive),-0.47 (inactive),-7.2e-06 (inactive),0.0054 (inactive),inactive,0.44% (inactive)
O=C(O)CC(NCc1ccco1)C(=O)OCCc1ccccc1 (stereo unspecified),534,-1.9% (inactive),6.5% (inactive),116,-0.641,0.383,-0.409,-1.75% (inactive),-0.398 (inactive),5.7e-06 (inactive),0.00596 (inactive),inactive,32.9% (inactive)
CCCCN(CCCC)c1nc2ccccc2nc1C(C#N)C(=O)NCCCOC (stereo unspecified),382,-6.8% (inactive),-187% (inactive),156,-0.742,0.7,0.633,-5.89% (inactive),-0.0828 (active),9.1e-06 (inactive),0 (active),inactive,5.14% (inactive)
O=C(c1ccccc1)C(CCC(CN1CCOCC1)C(=O)c1ccccc1)CN1CCOCC1 (stereo unspecified),588,-0.1% (inactive),-9.4% (inactive),109,0.046,-0.626,1.7,1.75% (inactive),-0.59 (inactive),-1.8e-05 (inactive),0.00635 (inactive),inactive,24.8% (inactive)
O=C(CC(c1ccccc1)c1ccco1)N1CCOCC1 (stereo unspecified),294,-28.3% (inactive),-96.2% (inactive),84.1,-0.599,0.143,-0.229,14% (inactive),-0.429 (inactive),-4.9e-05 (inactive),0.00649 (inactive),inactive,-5.11% (inactive)
Nc1nnc(CSCc2ccc(F)cc2)s1,537,7% (inactive),23.2% (inactive),111,-1.12,1.17,-0.516,-13.3% (inactive),-0.473 (inactive),-2.4e-05 (inactive),0.00497 (inactive),inactive,3.98% (inactive)
CCOC(=O)C(c1ccccc1)N1CCN(c2ccc(OC)cc2)CC1 (stereo unspecified),365,-5.2% (inactive),-72.8% (inactive),146,-0.336,-0.989,-1.39,11.4% (inactive),-0.422 (inactive),-0.000118 (inactive),0.00552 (inactive),inactive,-10% (inactive)
CSc1nc(N)nc(SCC(=O)OC(C)C)c1C#N,394,-11.8% (inactive),-26.4% (inactive),76.9,-1.22,-0.698,-1.26,0.671% (inactive),-0.371 (inactive),5e-05 (inactive),0.00629 (inactive),inactive,72.2% (active)
CCOC(=O)c1cc(C)n(Cc2cccc(OC)c2OC)c1C,502,-9.3% (inactive),-39.9% (inactive),122,1.01,0.196,0.00488,17% (inactive),-0.496 (inactive),-9.4e-05 (inactive),0.00511 (inactive),inactive,26.9% (inactive)
COc1ccc(OCC(O)Cn2c(Nc3cccc(C)c3)nc3c2c(=O)n(C)c(=O)n3C)cc1 (stereo unspecified),514,-0.2% (inactive),-160% (inactive),139,1.7,-1.51,-0.035,26.3% (inactive),-0.541 (inactive),-3.3e-05 (inactive),0.00591 (inactive),inactive,7.54% (inactive)
CN(Cc1c(O)ccc2c1oc(=O)c1ccccc12)C1CCCCC1,585,-2.8% (inactive),6.7% (inactive),172,0.636,0.684,0.214,-4.27% (inactive),-0.348 (inactive),-7e-05 (inactive),0.00514 (inactive),inactive,3.79% (inactive)
COc1ccc(-c2cc(=O)[nH]c(=O)[nH]2)cc1,636,-16% (inactive),-269% (inactive),186,-0.456,0.584,0.91,3.66% (inactive),-0.466 (inactive),-0.000273 (inactive),0.00552 (inactive),inactive,-6.46% (inactive)
Cc1ccc2[nH]c3c(c2c1)CN(C(=O)CN1CCCc2ccccc21)CC3,557,-8.1% (inactive),-104% (inactive),142,-0.606,-1.61,-0.633,2.92% (inactive),-0.439 (inactive),-7.1e-05 (inactive),0.00496 (inactive),active; weak signal in gallbladder and intestine,15.5% (inactive)
Fc1ccc2[nH]c3c(N4CCN(C5CCCCC5)CC4)ncnc3c2c1,501,-4.2% (inactive),-68.6% (inactive),153,-1.35,0.234,1.42,-6.48% (inactive),-0.152 (inactive),-1.9e-06 (inactive),0.00383 (inactive),inactive,128% (active)
CN(C)CCCN1C(=O)C(O)=C(C(=O)c2cc3ccccc3o2)C1c1ccccn1 (stereo unspecified),511,-3.3% (inactive),-212% (inactive),137,2.7,-1.21,-1.13,12.3% (inactive),-0.525 (inactive),-4.7e-05 (inactive),0.00446 (inactive),inactive,-5.31% (inactive)
COC(=O)c1c(C)noc1-c1cc(C)on1,514,5.6% (inactive),63.3% (inactive),177,-1.72,0.497,0.322,3.56% (inactive),-0.533 (inactive),-4e-05 (inactive),0.00511 (inactive),inactive,-9.07% (inactive)
Cc1cc(=O)oc2cc(OCCSCCN3CCOCC3)ccc12,382,-4.7% (inactive),-171% (inactive),162,1.19,0.929,0.186,15.1% (inactive),-0.358 (inactive),-6.2e-05 (inactive),0.00648 (inactive),inactive,-5.19% (inactive)
COc1ccc(C2N3CC4(C)CN2CC(C)(C3)C4O)cc1OC (stereo unspecified),348,-20.6% (inactive),-105% (inactive),122,0.441,-1.49,-0.949,-5.26% (inactive),-0.473 (inactive),-7.1e-05 (inactive),0.00557 (inactive),inactive,37% (inactive)
Nc1nonc1OCCc1ccccc1,540,-5.8% (inactive),-31.5% (inactive),160,0.698,1.41,0.0192,-6.06% (inactive),-0.439 (inactive),-4.6e-05 (inactive),0.00604 (inactive),inactive,-3.19% (inactive)
CCOC(=O)c1c(CN2CCN(C)CC2)n(C)c2cc(Br)c(OC)cc12,320,-0.7% (inactive),-50.3% (inactive),138,-0.018,0.891,1.91,-12.3% (inactive),-0.462 (inactive),-0.000148 (inactive),0.00634 (inactive),inactive,53.1% (active)
CC(C)C1=C2OC(N)=C(C#N)C(C#N)=C2C(C)CC1 (stereo unspecified),361,-6.8% (inactive),-144% (inactive),150,0.333,0.379,0.759,7.48% (inactive),-0.391 (inactive),-3.9e-05 (inactive),0.0063 (inactive),inactive,13% (inactive)
